High-throughput results as filed in PubChem.
HTR2A ag = agonists of mouse serotonin 5-HT2A receptor (HTR2A); 0.66% of 360,000 active; activation, % at 7.6 µM; CHO-K1 mHTR2A beta-arrestin complementation, luminescence; percent of 30 µM serotonin response;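 active = activation above a run cutoff, the mean activation of all tested compounds plus 3 SD, cut at about 14% in these data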;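 note: 0% = plate median of compound wells and 100% = 30 µM serotonin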
JMJD2C inh = inhibitors of human GASC-1 (JMJD2C) demethylase; Q9H3R0; GST-JMJD2C(1-420) H3K9me3 demethylation, DELFIA europium; inhibition, % at 2.35 µM; 0.069% of 330,000 active; AID 2099;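 active = more than half of a compound's replicate wells show inhibition beyond 50%, single wells judged on their own value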;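 note: signal counts dimethyl H3K9 product captured on neutravidin plate; 0% = median of DMSO wells and 100% = 0.3 times that DMSO median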
T cell HTS = modulates CD8 T cell binding to vesicles; 2C CD8+ T cell-vesicle binding, flow cytometry; hits give low values; response (vesicle binding), % at 7 µM; 0.068% of 330,000 active; AID 2052;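 active = response, share of CD8 T cells binding vesicles, and their 90th percentile fluorescence all below set limits, cut at about 80% in these data, passing the limit was not always enough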;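 note: values below 100% mean blocked vesicle binding to the CD8+ T cells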
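Test system: purified 2C TCR transgenic mouse naive CD8+ T cells. Probe or stimulus: QL9-peptide-loaded Drosophila micro-vesicles bearing Ld, ICAM-1 and B7-1. Incubation: binding step 1.5 h, 37 °C, antibody labelling 20 min, ice. Measured by: flow cytometry of vesicle-bound cells.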
PP5 primary = inhibitors of human protein phosphatase 5 (PP5). P53041. purified PP5c, OMFP substrate fluorescence. inhibition, % at 6.7 µM. 0.18% of 320,000 active. AID 1987;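 active = inhibition above the campaign's mean inhibition across all tested compounds plus 3 SD, cut at about 9.5% in these data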;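 note: 0% = DMSO only and 100% = 100 µM cantharidin control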
Target sequence (P53041 whole entry, looked up): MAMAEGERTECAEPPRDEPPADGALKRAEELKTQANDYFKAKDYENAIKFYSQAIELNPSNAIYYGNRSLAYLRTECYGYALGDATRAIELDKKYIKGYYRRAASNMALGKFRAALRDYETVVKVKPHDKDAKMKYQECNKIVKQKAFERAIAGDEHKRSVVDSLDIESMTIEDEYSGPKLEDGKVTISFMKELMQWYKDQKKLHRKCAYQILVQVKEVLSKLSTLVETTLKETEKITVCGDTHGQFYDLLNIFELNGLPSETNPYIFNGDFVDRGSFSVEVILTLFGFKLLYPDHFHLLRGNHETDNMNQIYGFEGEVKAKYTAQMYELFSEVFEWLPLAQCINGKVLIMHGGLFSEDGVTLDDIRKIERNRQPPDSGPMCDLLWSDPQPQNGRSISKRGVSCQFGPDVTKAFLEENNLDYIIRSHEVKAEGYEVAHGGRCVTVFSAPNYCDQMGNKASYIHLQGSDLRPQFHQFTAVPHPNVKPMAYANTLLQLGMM
PP1 counter = PP1-alpha (human) inhibition in PP5 counter-screen; inhibition, % at 6.7 µM; P62136; purified PP1alpha, OMFP fluorescence; 0.9% of 320,000 active;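 active = inhibition above the mean inhibition of all tested compounds plus 3 SD, computed separately for each screening campaign, cut at about 15% in these data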
PP1 confirm = confirmation of human PP1 phosphatase inhibitors. shares compounds with PP1 counter. purified PP1alpha, OMFP substrate fluorescence. inhibition, % at 6.7 µM. 52% of 1,900 active;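 active = mean PP1 inhibition above a set limit taken from the earlier primary screen, cut at about 15% in these data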
PP5 counter = counter-screen for PP1 inhibitors: human PP5 phosphatase inhibition. shares compounds with PP1 counter. purified PP5c, OMFP fluorescence. inhibition, % at 6.7 µM. 4% of 1,900 active;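 active = mean PP5 inhibition over triplicate wells above about 9.5% taken from the earlier PP1 screen, limit read from the data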
* marks the source's active call; other numbers are inactive results; i = inactive; nt = no result given. Rows were chosen to be rich in hits. Some 1.7% of all compounds tested hit in one or more screens of this group.

SMILES	HTR2A ag	JMJD2C inh	T cell HTS	PP5 primary	PP1 counter	PP1 confirm	PP5 counter
CC(=O)Nc1sc(C)c(C)c1C(=O)OCC(=O)Nc1cccc(C)c1	5	nt	444	nt	nt	nt	nt
CN(C)c1ccc(-c2cc(O)c3ncccc3c2)cc1	-1	1	473	1	21*	21*	-4
O=C1/C(=C\c2ccco2)SC(=S)N1c1ccc(O)cc1	-1	14	127	5	0	nt	nt
CCCc1nnc(NC(=O)c2cccc(OC)c2)s1	-2	1	nt	2	3	nt	nt
CCCC1(c2ccccc2)NC(=O)N(CC(=O)Nc2cc(C)ccc2OC)C1=O (configuration not stated)	-6	-9	238	1	-3	nt	nt
O=C(COC(=O)Cc1ccc(-c2ccccc2)cc1)NCc1ccc(F)cc1	-1	-1	335	1	1	nt	nt
COc1ccc(NC(=O)CNc2ccc(OC)c(S(=O)(=O)N3CCOCC3)c2)cc1	1	nt	nt	nt	nt	nt	nt
Cc1ccc(NC(=O)C2C3CCC(O3)C2C(=O)O)c(Br)c1 (configuration not stated)	5	1	164	73*	67*	20*	28*
O=C(Nc1cccc2ccccc12)/C(=C/c1cccc([N+](=O)[O-])c1)NC(=O)c1cccs1	0	-8	298	-1	2	nt	nt
CCOC(=O)c1sc2nc3c(SCC(=O)O)cc(C(=O)c4cc(F)ccc4O)cn3c(=O)c2c1C	5	2	511	1	61*	48*	-3
C[C@@H]1CN([C@H](C)CO)C(=O)c2c(c3ccccc3n2C)-c2ccccc2CO[C@H]1CN(C)C(=O)c1cc(Cl)cc(Cl)c1	-5	nt	nt	nt	nt	nt	nt
Nc1cc(=O)[nH]c(SCC(=O)N2N=C(c3ccc4ccccc4c3)CC2c2ccccc2)n1 (configuration not stated)	2	-6	460	-3	21*	3	0
O=C(/C=C/c1ccccc1)NC(=S)NNC(=O)c1cnccn1	1	3	379	0	22*	24*	-3
C=C(C)c1cccc(C(C)(C)NC(=O)Nc2nncs2)c1	-4	-12	134	0	0	nt	nt
Fc1ccccc1-c1ccc(/C=N/Nc2nc3ccccc3[nH]2)o1	-8	-5	502	4	18*	18*	1
CCC1(CC)NC(=S)NC1=S	5	nt	nt	nt	nt	nt	nt
c1ccc(-c2cnnn2-c2ccccc2)cc1	2	-9	224	nt	nt	nt	nt
CCCCN(CC)c1nc(N)c(C#N)c(CC#N)c1C#N	-1	-2	302	3	4	nt	nt
CC1(C)SC2c3ccccc3C(=O)N2[C@@H]1C(=O)O (some centres not stated)	3	3	250	0	-2	nt	nt
Cc1cccc(C=NOCCc2ccccc2)n1	1	nt	nt	nt	nt	nt	nt
Cc1ccc(-n2nc3c(c2NC(=O)/C=C\c2ccc4c(c2)OCO4)CSC3)cc1	-10	14	665	4	20*	13	-2
C#CCOCCOCCOCCNc1nc(N2CCN(C(=O)[C@H](Cc3ccc(O)cc3)n3cc([C@@H](N)C(C)CC)nn3)CC2)nc(N2CCN(C(=O)[C@H](Cc3cc4ccccc4[nH]3)n3cc([C@@H](N)Cc4ccc(O)cc4)nn3)CC2)n1 (some centres not stated)	nt	12	641	4	22*	-10	-1
O=C1c2ccccc2C(=O)N1c1cccc2cccnc12	4	-7	228	0	4	nt	nt
Cc1cccc(NC(=O)/C(=C/c2cccc([N+](=O)[O-])c2)NC(=O)c2cccs2)c1	-5	0	301	-1	18*	13	0
CC(=O)Nc1ccc(C(=O)N/N=C(\C)CC(=O)Nc2ccc(OCc3ccccc3)cc2)cc1	-5	-7	131	3	12	nt	nt
SMILES	HTR2A ag	JMJD2C inh	T cell HTS	PP5 primary	PP1 counter	PP1 confirm	PP5 counter
CCOC(=O)c1cnc(-n2nc(C)cc2C)nc1NCCO	-1	0	270	0	0	nt	nt
Cc1ccc(Nc2nc(NCc3ccco3)c3ccccc3n2)cc1	-11	-41	262	4	20*	15	-2
Cc1ccccc1NC(=O)COC(=O)/C=C/c1cn(-c2ccccc2)nc1-c1cccnc1	1	-2	247	2	32*	32*	-4
CCC(=O)N1C(C(=O)O)CSC1c1ccc(OC)cc1 (configuration not stated)	-1	-49	96	-1	31*	-2	-4
CCNS(=O)(=O)c1ccc2nc(NC(=O)/C=C/c3cc(OC)c(OC)c(OC)c3)sc2c1	3	0	197	3	21*	20*	-5
CCCNS(=O)(=O)c1ccc(OCC(=O)OC)cc1	0	10	178	3	3	nt	nt
O=C(NCC1CCCCC1)c1cccc(-c2ccc(O)cc2)c1	-11	-3	539	-2	18*	-2	0
CCc1ccc2nc(NC(=O)Cn3cnc4ccccc4c3=O)sc2c1	-3	-2	71	2	26*	29*	-3
CCOc1cccc(/C=N/Nc2ccc(S(=O)(=O)N(CC)CC)cn2)c1O	-3	2	358	-1	31*	33*	-2
O=C1C(=O)N(CCCn2ccnc2)C(c2ccc(Br)cc2)/C1=C(\O)c1ccc2c(c1)OCCO2 (configuration not stated)	8	-19	405	2	6	nt	nt
O=C(Cn1ncc2c([nH]c3ccccc32)c1=O)NCCc1ccc(Cl)cc1	1	-3	i	3	18*	21*	1
C#CCOCCOCCOCCNc1nc(N2CCN(C(=O)[C@H]([C@@H](C)CC)n3cc([C@@H](N)Cc4ccc(O)cc4)nn3)CC2)nc(N2CCN(C(=O)[C@H](Cc3cc4ccccc4[nH]3)n3cc([C@@H](N)CC(C)C)nn3)CC2)n1	-8	16	753	0	28*	-13	-4
COCc1nnc(NC(=O)c2ccc(S(=O)(=O)N(C)Cc3ccccc3)cc2)o1	-3	0	307	4	22*	17*	4
N#Cc1ccc(-c2ccc3c(c2)OCO3)nc1SCC(=O)OCc1ccccc1	-3	-1	165	3	18*	10	1
COc1nc(Nc2ccc(O)cc2)nc(OC(C(F)(F)F)C(F)(F)F)n1	-6	-5	938	8	3	nt	nt
